Results on 4 molecules are retold here after ChEMBL document CHEMBL4819122, “Novel 4-(piperazin-1-yl)quinolin-2(1H)-one bearing thiazoles with antiproliferative activity through VEGFR-2-TK inhibition” (Bioorg Med Chem, 2021).

The term IC50 denotes the concentration that gives 50% inhibition.

For test [1], the system named is K562. The experiment in a line: Cytotoxicity against human K-562 assessed as growth inhibition at 10 uM by NCI protocol relative to control. Type of test: functional. Conditions: read-out: GI. The essentials:
(§1)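 Run by NCI as a single-dose screen at 10 μM across the sixty-cell-line panel, which covers nine human tumour tissue types. The read-out is percent growth inhibition of treated cells relative to untreated cells.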

Test [2] deals with NCI-H460. Put plainly: Cytotoxicity against human NCI-H460 assessed as growth inhibition at 10 uM by NCI protocol relative to control. The settings on record: read-out: GI. Type of test: functional. The essentials:
as §1

Test [3] concerns 786-0. The experiment in a line: Cytotoxicity against human 786-0 assessed as growth inhibition at 10 uM by NCI protocol relative to control. Type of test: functional. Conditions: read-out: GI. Summed up: as §1
Test [4] concerns OVCAR-4. Put plainly: Cytotoxicity against human OVCAR-4 assessed as growth inhibition at 10 uM by NCI protocol relative to control. Type of test: functional. Conditions: read-out: GI. Summed up: as §1
In test [5] the test system is NCI-H226. Put plainly: Cytotoxicity against human NCI-H226 assessed as growth inhibition at 10 uM by NCI protocol relative to control. Conditions: read-out: GI. Type of test: functional. Summed up: as §1
For test [6], the system named is HOP-62. The experiment in a line: Cytotoxicity against human HOP-62 assessed as growth inhibition at 10 uM by NCI protocol relative to control. Type of test: functional. Conditions: read-out: GI. The essentials: as §1
The subject of test [7] is LOX IMVI. The experiment in a line: Cytotoxicity against human LOX IMVI assessed as growth inhibition at 10 uM by NCI protocol relative to control. The settings on record: read-out: GI. Type of test: functional. Summed up:
as §1

The test system of test [8] is CCRF-CEM. The experiment in a line: Cytotoxicity against human CCRF-CEM assessed as growth inhibition at 10 uM by NCI protocol relative to control. The settings on record: read-out: GI. Type of test: functional. The essentials:
as §1

Test [9] relates to PC-3. Put plainly: Cytotoxicity against human PC3 assessed as growth inhibition at 10 uM by NCI protocol relative to control. The settings on record: read-out: GI. Type of test: functional. The essentials: as §1
In test [10] the test system is Hs-578T. Put plainly: Cytotoxicity against human HS 578T assessed as growth inhibition at 10 uM by NCI protocol relative to control. Type of test: functional. The settings on record: read-out: GI. Summed up: as §1
Test [11] concerns HCT-116. Put plainly: Cytotoxicity against human HCT-116 assessed as growth inhibition at 10 uM by NCI protocol relative to control. Type of test: functional. Conditions: read-out: GI. The essentials:
as §1

In test [12] the test system is SR. Put plainly: Cytotoxicity against human SR assessed as growth inhibition at 10 uM by NCI protocol relative to control. Type of test: functional. The settings on record: read-out: GI. The essentials:
(§2)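 Run by the NCI under its standard protocol: one dose of 10 μM against a sixty-line panel from nine human tumour tissues. Result given as percent growth inhibition of treated cells relative to untreated cells.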

Test [13] relates to SK-MEL-5. Put plainly: Cytotoxicity against human SK-MEL-5 assessed as growth inhibition at 10 uM by NCI protocol relative to control. Type of test: functional. Conditions: read-out: GI. The essentials: as §1
Test [14] concerns MOLT-4. Put plainly: Cytotoxicity against human MOLT-4 assessed as growth inhibition at 10 uM by NCI protocol relative to control. Type of test: functional. The settings on record: read-out: GI. Summed up:
as §1

The subject of test [15] is RPMI-8226. The experiment in a line: Cytotoxicity against human RPMI-8226 assessed as growth inhibition at 10 uM by NCI protocol relative to control. The settings on record: read-out: GI. Type of test: functional. Summed up: as §1
The test system of test [16] is SN12C. Put plainly: Cytotoxicity against human SN12C assessed as growth inhibition at 10 uM by NCI protocol relative to control. Type of test: functional. Conditions: read-out: GI. Summed up: as §2
In test [17] the test system is T47D. The experiment in a line: Induction of apoptosis in human T47D cells assessed as total apoptotic cells after 24 hrs by Annexin V-FITC/propidium iodide staining based flow cytometric analysis (reference value: 2.61 %). Type of test: functional. For orientation: In flow cytometry, cells or beads pass a laser one at a time.
Test [18] concerns T47D. The experiment in a line: Induction of apoptosis in human T47D cells assessed as early apoptotic cells after 24 hrs by Annexin V-FITC/propidium iodide staining based flow cytometric analysis (reference value: 0.66 %). Type of test: functional.
Test [19] deals with MCF10. The experiment in a line: Cytotoxicity against human MCF10 cells assessed as reduction in cell viability after 3 hrs by MTT assay. The settings on record: MCF10, 3 h. (In general: Tetrazolium dyes change colour on reduction, which living cells bring about.)
Test [20] relates to T47D. Put plainly: Induction of cell cycle arrest in human T47D cells assessed as increase in accumulation at pre G1 phase after 24 hrs by propidium iodide/Annexin V staining based FACScan flow cytometry(reference value: 2.61%). Type of test: functional.
The test system of test [21] is T47D. The experiment in a line: Induction of apoptosis in human T47D cells assessed as late apoptotic cells after 24 hrs by Annexin V-FITC/propidium iodide staining based flow cytometric analysis (reference value: 0.21 %). Type of test: functional.
Test [22] has as its system T47D. Put plainly: Induction of cell cycle arrest in human T47D cells assessed as increase in accumulation at G2/M phase after 24 hrs by propidium iodide/Annexin V staining based FACScan flow cytometry(reference value: 12.79%). Type of test: functional.
For test [23], the system named is T47D. Put plainly: Induction of cell cycle arrest in human T47D cells assessed as increase in accumulation at S phase after 24 hrs by propidium iodide/Annexin V staining based FACScan flow cytometry(reference value: 34.62%). Type of test: functional.
Test [24] concerns T47D. Put plainly: Induction of cell cycle arrest in human T47D cells assessed as increase in accumulation at G0/G1 phase after 24 hrs by propidium iodide/Annexin V staining based FACScan flow cytometry(reference value: 52.59%). Type of test: functional.
The subject of test [25] is T47D. Put plainly: Induction of apoptosis in human T47D cells assessed as necrotic cells after 24 hrs by Annexin V-FITC/propidium iodide staining based flow cytometric analysis (reference value: 1.74%). Type of test: functional.

Take `O=C(CN1CCN(c2cc(=O)n(-c3ccccc3)c3ccccc23)CC1)Nc1nc(-c2ccccc2)cs1`: the inhibition of growth at 10 µM was 77.6% in test [1]; 67.8% in test [2]; 10.7% in test [3]; 76.7% in [4]; 51.8% in [5]; 33.5% in test [6]. For the same molecule, the inhibition of growth at 10 µM in test [7] is 50.5%; in [8], 60.4%; in [9], 67.5%; in test [10], 17.1%; in test [11], 46.6%; in [12], 48.7%. Moreover, the inhibition of growth at 10 µM amounted to 94.7% in test [13], 82.2% in test [14], 53.8% in test [15] and 17.9% in [16].
For the molecule `O=C(CN1CCN(c2cc(=O)n(-c3ccccc3)c3ccccc23)CC1)Nc1nc(-c2ccc(Cl)cc2)cs1`, the Activity in test [17] was 25.12%; in [18], 4.06%; in test [20], 25.12%; in test [21] it was 11.21%; in test [22], 4.95%; in test [23], 49.36%. Besides, the Activity in test [24] is on record as 45.69%; in test [25], 9.85%. The inhibition of growth at 10 µM in [1] stood at 75.8%; in [2] it was 45.2%; in test [3] it was 32.4%; in test [4] it was 80.3%; in [5], 52.6%; in test [6] it was 34.2%. For the same molecule, the inhibition of growth at 10 µM in [7] stood at 41.6%; in test [8], 49.3%; in [9] it was 65%; in test [11], 64.2%; in [12] it was 43.2%; in test [13], 94.9%. Moreover, the inhibition of growth at 10 µM in test [14] was determined as 71%; in test [15], 63.3%; in [16], 25.9%. The half-inhibitory concentration (IC50) in test [19] turned out to be 64.6 µM.
In the case of `Cc1ccc(-c2csc(NC(=O)CN3CCN(c4cc(=O)[nH]c5ccc(F)cc45)CC3)n2)cc1`, the inhibition of growth at 10 µM was found to be 42.4% in [1]; 21.4% in test [2]; 25.6% in [3]; 30.6% in [4]; 11.7% in test [5]; 23.9% in [7]. Further, the inhibition of growth at 10 µM in test [8] was found to be 47%; in test [9], 55.9%; in test [10] it was 41.4%; in [11] it was 45.2%; in [12], 47.5%; in test [13] it was 44%. The figures for the inhibition of growth at 10 µM in [14], in [15] and in test [16] were 53.2%, 51.1% and 45.1%, respectively.
Consider `O=C(CN1CCN(c2cc(=O)[nH]c3ccc(F)cc23)CC1)Nc1nc(-c2ccc(Cl)cc2)cs1`, for which the inhibition of growth at 10 µM was found to be 44.8% in test [1]; 18.1% in [2]; 32.8% in [3]; 39.1% in test [4]; 12.6% in test [5]; 21.8% in [7]. The inhibition of growth at 10 µM in [8] is 33.3%; in test [9], 45.1%; in test [10] it was 33.5%; in test [11], 48%; in test [12], 29.1%; in test [13], 34.6%. The results for the inhibition of growth at 10 µM in test [14], in test [15] and in [16] were 52.8%, 38.3% and 36.2%, respectively.
